# Most compounds without a hit are left out; they make up all but 4.5% or so of the library.
# CHO parental Ca = ATP-evoked calcium signal inhibitors, parental CHO, primary screen, counter-screen for OX1R antagonist project, cell-based, fluorescence, Fluo-8 calcium dye. inhibition, % at 5.6 µM. AID 463079, 2010. parental CHO-K1, ATP-induced calcium, Fluo-8 fluorescence. hit rate 0.63% among 330,000;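 active = inhibition above that plate's mean sample inhibition plus 3 SD, cut at about 26% in these data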;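 also: 0% = ATP-challenged DMSO wells and 100% = DMSO wells without ATP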
#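 Test system: untransfected parental CHO cell line. Compound: one dose, 5.6 µM nominal. Detection: intracellular calcium via Fluo-8 no-wash fluorescent dye. Measure: % inhibition. Benchmarks: ATP-challenged DMSO wells low, unchallenged DMSO wells high.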
# GPR7 antag = GPR7 receptor antagonists, primary screen, cell-based, fluorescence, single concentration; GPR7-expressing cells, fluorescence antagonist assay; AID 1861, 2009; inhibition, % at 4.4 µM; hit rate 1.1% among 290,000; Neuropeptides B/W receptor type 1 (Homo sapiens), P48145; in the data active = inhibition above about 16%, passing the limit was not always enough;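 also: cells stimulated with the agonist NPW; 0% = agonist with vehicle and 100% = vehicle without agonist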
# TAAR1 ag = human TAAR1 agonists, primary screen, Fluo-8 calcium fluorescence, CHO RD-HGA16 cells; hit rate 0.99% among 360,000; Trace amine-associated receptor 1 (Homo sapiens), Q96RJ0; vehicle wells 0%, saturating PEA agonist 100%; activation, % at 3 µM;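 active = activation above the mean activation of all test compounds in the run plus 3 SD, cut at about 38% in these data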
#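 Test system: RD-HGA16 (CHO) cells co-expressing Gα16 and hTAAR1 / Benchmarks: DMSO vehicle as 0%, PEA at EC100 as 100% / Repeats: no replicates (n 1) / Measure: % activation from peak over basal fluorescence ratio, DMSO-to-PEA scaled / Timing: 17-24 h plating, Fluo-8 75 min 37 °C, 30 min RT / Technique: kinetic Fluo-8 calcium fluorescence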
# OX1R antag-1 = antagonists of human orexin 1 receptor (OX1R); Orexin/Hypocretin receptor type 1 (Homo sapiens), O43613; OX1R-expressing cells, FRET antagonist read-out; inhibition, % at 6.6 µM; hit rate 1.8% among 330,000; AID 485270, 2010; in the data active = inhibition mostly above about 38%, no sharp cut-off; inactive = mostly below about 40%;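 also: 0% = agonist challenge alone and 100% = reference antagonist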
# Target sequence (O43613 whole entry, looked up): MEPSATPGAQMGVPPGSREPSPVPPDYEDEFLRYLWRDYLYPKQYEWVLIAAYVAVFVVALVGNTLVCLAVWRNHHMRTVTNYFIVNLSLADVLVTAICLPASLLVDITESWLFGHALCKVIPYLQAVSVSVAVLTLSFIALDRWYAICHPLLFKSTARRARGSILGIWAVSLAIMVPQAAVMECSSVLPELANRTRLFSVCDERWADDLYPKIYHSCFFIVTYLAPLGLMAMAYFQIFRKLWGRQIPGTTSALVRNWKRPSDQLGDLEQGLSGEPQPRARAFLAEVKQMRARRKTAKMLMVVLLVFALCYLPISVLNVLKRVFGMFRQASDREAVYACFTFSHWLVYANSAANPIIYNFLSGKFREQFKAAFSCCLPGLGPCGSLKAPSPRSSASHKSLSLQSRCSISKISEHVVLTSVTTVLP
# OX1R antag-2 = OX1R (HCRTR1) antagonists, primary screen, fluorescence, CHO/OX1R cells, Fluo-8 calcium, orexin A | Orexin/Hypocretin receptor type 1 (Homo sapiens), O43613 | Fluo-8 calcium fluorescence | inhibition, % at 5 µM | hit rate 0.43% among 330,000;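 active = inhibition above its plate's threshold, mean inhibition of all tested compounds on the plate plus 3 SD, cut at about 37% in these data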;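 also: 0% = orexin A challenge wells and 100% = SB-334867-A antagonist wells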
# TAAR1 antag = human TAAR1 antagonists, primary screen, Fluo-8 calcium fluorescence, CHO RD-HGA16 cells. antagonist. Trace amine-associated receptor 1 (Homo sapiens), Q96RJ0. hit rate 1.5% among 360,000. inhibition, % at 3 µM;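 active = inhibition above a per-plate cutoff, the mean inhibition of test compounds on that plate plus 3 SD, cut at about 49% in these data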;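 also: 0% = DMSO plus EC80 beta-PEA response and 100% = DMSO alone without agonist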
#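 Test system: RD-HGA16 CHO cells with stable hTAAR1 and Gα16 / Probe or stimulus: EC80 β-phenethylamine stimulus / Times: seeding 17-24 h prior, 75-min 37 °C, 30-min RT dye loading / Detection: Fluo-8 calcium-sensitive fluorescence / Read-out basis: % inhibition scaled between DMSO and EC80 PEA controls / Repeats: singlicate, one well per test compound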
# TAAR1 ag conf = human TAAR1 agonists, retest of hits, confirmation, Fluo-8 calcium fluorescence, CHO RD-HGA16 cells; shares compounds with TAAR1 ag; AID 651783, 2012; hit rate 82% among 2,400; scaled: DMSO 0%, maximal phenethylamine 100%; activation, % at 3 µM;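 active = activation above a cutoff set at the run's mean compound activation plus 3 SD, cut at about 39% in these data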
# Ga16 nonsel ag = nonselective calcium mobilization agonists, CHO-Ga16 cells, counter-screen for hTAAR1 agonist project, cell-based, fluorescence, CHO-Ga16 parental line; shares compounds with TAAR1 ag; Fluo-8 calcium fluorescence; normalized to maximal ATP response, DMSO zero; activation, % at 3 µM; hit rate 50% among 2,400;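 active = activation above the run cutoff, the mean activation over all tested wells plus 3 SD, cut at about 12% in these data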;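 also: 0% = DMSO wells and 100% = maximal ATP response on the peak over basal ratio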
# TAAR1 desens = TAAR1 desensitization by agonist hits, confirmation, counter-screen for TAAR1 agonist project, cell-based, fluorescence, tachyphylaxis; CHO RD-HGA16 hTAAR1, Fluo-8 calcium, beta-PEA response inhibition; shares compounds with TAAR1 ag; inhibition, % at 3 µM; hit rate 46% among 2,400;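 active = inhibition above the run cutoff, the mean inhibition of all test compounds plus 3 SD, cut at about 49% in these data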;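 also: beta-PEA stimulus applied at its EC80; loss of beta-PEA calcium signal after compound pretreatment read as receptor desensitization; 0% = DMSO with beta-PEA at EC80 and 100% = DMSO alone without agonist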
# Ga16 nonsel ant = inhibition of ATP-evoked calcium response in CHO-Ga16 cells, counter-screen for TAAR1 agonist project, cell-based, fluorescence; shares compounds with TAAR1 ag; CHO-Ga16 ATP-induced calcium, Fluo-8 fluorescence; inhibition, % at 3 µM; hit rate 39% among 2,400;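 active = inhibition above the plate's mean compound inhibition plus 3 SD, computed per plate, cut at about 22% in these data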;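 also: 0% = EC80 ATP with DMSO and 100% = DMSO wells without ATP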
# The depositor's hits bear a star; x = no result given; ! = not confirmed by another sample.
SMILES,CHO parental Ca,GPR7 antag,TAAR1 ag,OX1R antag-1,OX1R antag-2,TAAR1 antag,TAAR1 ag conf,Ga16 nonsel ag,TAAR1 desens,Ga16 nonsel ant
CC(C)CC(C(=O)NCC1CCCO1)N(C(=O)Cn1nnc(-c2ccc(F)cc2)n1)c1cccc(C(F)(F)F)c1 (stereo not drawn),-14,-6,6,8,-10,-12,x,x,x,x
COC(=O)c1ccsc1NS(C)(=O)=O,x,x,2,x,x,-4,x,x,x,x
O=C(COC(=O)Cc1n[nH]c(=O)c2ccccc12)Nc1c(Cl)cccc1C(F)(F)F,0,x,0,12,-11,-8,x,x,x,x
CCCc1c2ccccc2nc2ccccc12,-20,-5,70*,38,-18,-33,11,10,-12,-5
Cc1cnc(NC(=O)CCCSc2nc3ccccc3s2)s1,-1,5,53*,15,-19,61*,9,2,2,4
C=CCOc1ccccc1CNCCc1ccc(S(N)(=O)=O)cc1,-6,6,4,2,-19,8,x,x,x,x
O=C1CC(NS(=O)(=O)c2ccc([N+](=O)[O-])cc2)CN1c1cccc(F)c1 (stereo not drawn),2,x,2,31,-16,0,x,x,x,x
COc1cccc(/C=N/Nc2nc(Nc3ccccc3)nc(-n3nc(C)cc3C)n2)c1O,34,5,84*,59,22,76*,49*,47*,76*,63*
NC(N)=N/N=C/c1c(Cl)cccc1Cl,-7,-5,61*,6,-11,54*!,88*,2,91*,9
COc1ccc(C(=O)CC(=O)C(=O)NCCc2cccc(C)c2)cc1,-4,1,84*,23,-7,80*,94*,2,84*,0
Cc1ccc(-c2nc(C)c(C(=O)O)s2)cc1,0,-8,14,13,-7,-10,x,x,x,x
Cc1cccc(C(=O)NC(=S)NNC(=O)Cc2ccccc2)c1,11,-17,119*,11,1,64*,121*,89*,74*,45*
CCn1nnc(-c2ccccc2NS(=O)(=O)c2ccc(C(=O)OC)cc2)n1,-1,-5,0,9,2,34,x,x,x,x
N=C(N)SCCc1cccc(CCSC(=N)N)c1,-6,x,1,22,-5,5,x,x,x,x
COc1ccc(NC(=O)Nc2cccc3c2O[C@H](CN(C)C(=O)Nc2ccccc2)[C@@H](C)CN([C@H](C)CO)C3=O)cc1,-9,x,8,0,-13,37,x,x,x,x

# Source: PubChem BioAssay (The Scripps Research Institute Molecular Screening Center)
